In ChEMBL document CHEMBL4219021, “Discovery of a Small-Molecule Degrader of Bromodomain and Extra-Terminal (BET) Proteins with Picomolar Cellular Potencies and Capable of Achieving Tumor Regression” (J Med Chem, 2018):
The source made the active and inactive calls. No cut-off for these calls is given here.

Tests used:
[1] = Drug metabolism in mouse liver microsomes assessed as metabolite m3 formation at 10 uM after 20 to 40 mins in presence of beta-NADPH […]; type: ADME, microsome
[2] = molecular target: T1, Protein cereblon/Bromodomain-containing protein 3/Cullin-4A (Homo sapiens) (UniProt Q15059+Q96SW2+Q13619); assay: Induction of cereblon/cullin 4A-mediated BRD3 degradation in human RS4:11 cells at 1 nM after 3 hrs in presence of BET inhibitor 4-((3-Cyclopropyl-1-ethyl-1H-pyrazol-5-yl)amino)-7-(3,5-dimethylisoxazol-4-yl)-6-methoxy-N-methyl-9H-pyrimido[4,5-b]-indole-2-carboxamide by Western blot method; type: cell-based
[3] = molecular target: T1, Protein cereblon/Bromodomain-containing protein 3/Cullin-4A (Homo sapiens); assay: Induction of cereblon/cullin 4A-mediated BRD3 degradation in human RS4:11 cells at 0.1 nM after 24 hrs by Western blot method; type: cell-based
Outline: (§1)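 Western blot of RS4;11 cells (2 × 10⁶ cells/well) in RPMI 1640 with 10% FBS, 37 °C, 5% CO₂, used within three months of thawing. Compound exposure was 3 h or 24 h at the indicated concentrations. Cells were lysed in RIPA with protease inhibitors, and BRD2, BRD3 and BRD4 were detected with specific antibodies, with GAPDH as loading control.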

[4] = molecular target: T2, Protein cereblon/Bromodomain-containing protein 4/Cullin-4A (Homo sapiens) (UniProt O60885+Q96SW2+Q13619); assay: Induction of cereblon/cullin 4A-mediated BRD4 degradation in human RS4:11 cells after 3 hrs by Western blot method; type: cell-based; outline: as §1
Mus musculus [5] = assay: In vivo induction of cereblon/cullin 4A-mediated BRD4 degradation in tumor of SCID mouse xenografted with human RS4:11 cells at 5 mg/kg, iv administered as single dose measured after 24 hrs by Western blot method; type: functional, organism-based
Outline: (§2)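 SCID mice bearing subcutaneous RS4;11 tumors received a single 5 mg/kg iv dose. Sacrificed at 1, 3, 6 and 24 h, with vehicle controls at 6 h, two mice per time point. Tumors ground in liquid nitrogen and lysed in CHAPS buffer, then immunoblotted for BRD2/3/4, c-Myc, PARP/cleaved PARP and caspase-3/cleaved caspase-3. Actin served as loading control.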

[6] = Drug metabolism in mouse liver microsomes assessed as metabolite m2 formation at 10 uM after 20 to 40 mins in presence of beta-NADPH […]; type: ADME, microsome
[7] = molecular target: Protein cereblon/Bromodomain-containing protein 2/Cullin-4A (Homo sapiens) (UniProt P25440+Q96SW2+Q13619); assay: Induction of cereblon/cullin 4A-mediated BRD2 degradation in human RS4:11 cells at 1 nM after 3 hrs in presence of BET inhibitor 4-((3-Cyclopropyl-1-ethyl-1H-pyrazol-5-yl)amino)-7-(3,5-dimethylisoxazol-4-yl)-6-methoxy-N-methyl-9H-pyrimido[4,5-b]-indole-2-carboxamide by Western blot method; type: cell-based
Mus musculus [8] = assay: In vivo induction of cereblon/cullin 4A-mediated BRD2 degradation in tumor of SCID mouse xenografted with human RS4:11 cells at 5 mg/kg, iv administered as single dose measured after 24 hrs by Western blot method; type: functional, organism-based; outline: as §2
[9] = molecular target: T1, Protein cereblon/Bromodomain-containing protein 3/Cullin-4A (Homo sapiens); assay: Induction of cereblon/cullin 4A-mediated BRD3 degradation in human RS4:11 cells after 3 hrs by Western blot method; type: cell-based
Outline: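 RS4;11 cells (2 × 10⁶/well) treated for 3 h at the indicated concentrations. Lysed in RIPA with protease inhibitors and immunoblotted for BRD2, BRD3 and BRD4 with specific antibodies.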

Mus musculus [10] = assay: Increase in PARP cleavage in tumor of SCID mouse xenografted with human RS4:11 cells at 5 mg/kg administered as single dose measured up to 6 hrs by Western blot method; type: functional, organism-based; outline: as §2
[11] = molecular target: T2, Protein cereblon/Bromodomain-containing protein 4/Cullin-4A (Homo sapiens); assay: Induction of cereblon/cullin 4A-mediated BRD4 degradation in human RS4:11 cells at 0.03 nM after 24 hrs by Western blot method; type: cell-based; outline: as §1

T1 sequence (Q13619 whole entry, looked up): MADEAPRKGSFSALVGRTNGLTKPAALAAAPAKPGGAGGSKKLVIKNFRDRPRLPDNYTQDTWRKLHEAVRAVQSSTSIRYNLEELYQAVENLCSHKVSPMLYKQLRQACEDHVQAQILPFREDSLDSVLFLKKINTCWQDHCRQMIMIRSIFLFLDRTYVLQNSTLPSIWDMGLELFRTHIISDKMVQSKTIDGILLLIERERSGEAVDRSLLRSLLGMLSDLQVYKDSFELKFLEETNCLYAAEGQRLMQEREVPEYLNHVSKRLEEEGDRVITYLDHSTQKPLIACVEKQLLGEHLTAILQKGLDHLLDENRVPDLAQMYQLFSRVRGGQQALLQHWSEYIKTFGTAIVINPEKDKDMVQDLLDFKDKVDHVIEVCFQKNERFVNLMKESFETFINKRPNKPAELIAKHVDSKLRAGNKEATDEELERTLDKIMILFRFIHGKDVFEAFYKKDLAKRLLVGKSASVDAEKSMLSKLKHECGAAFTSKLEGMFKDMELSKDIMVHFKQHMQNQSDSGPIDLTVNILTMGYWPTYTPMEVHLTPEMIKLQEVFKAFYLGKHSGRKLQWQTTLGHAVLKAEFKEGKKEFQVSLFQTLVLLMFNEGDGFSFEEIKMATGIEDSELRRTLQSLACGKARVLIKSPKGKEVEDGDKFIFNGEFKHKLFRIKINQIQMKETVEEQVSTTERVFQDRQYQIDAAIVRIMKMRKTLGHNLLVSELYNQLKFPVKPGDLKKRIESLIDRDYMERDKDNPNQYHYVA
T1 sequence (Q15059 whole entry, looked up): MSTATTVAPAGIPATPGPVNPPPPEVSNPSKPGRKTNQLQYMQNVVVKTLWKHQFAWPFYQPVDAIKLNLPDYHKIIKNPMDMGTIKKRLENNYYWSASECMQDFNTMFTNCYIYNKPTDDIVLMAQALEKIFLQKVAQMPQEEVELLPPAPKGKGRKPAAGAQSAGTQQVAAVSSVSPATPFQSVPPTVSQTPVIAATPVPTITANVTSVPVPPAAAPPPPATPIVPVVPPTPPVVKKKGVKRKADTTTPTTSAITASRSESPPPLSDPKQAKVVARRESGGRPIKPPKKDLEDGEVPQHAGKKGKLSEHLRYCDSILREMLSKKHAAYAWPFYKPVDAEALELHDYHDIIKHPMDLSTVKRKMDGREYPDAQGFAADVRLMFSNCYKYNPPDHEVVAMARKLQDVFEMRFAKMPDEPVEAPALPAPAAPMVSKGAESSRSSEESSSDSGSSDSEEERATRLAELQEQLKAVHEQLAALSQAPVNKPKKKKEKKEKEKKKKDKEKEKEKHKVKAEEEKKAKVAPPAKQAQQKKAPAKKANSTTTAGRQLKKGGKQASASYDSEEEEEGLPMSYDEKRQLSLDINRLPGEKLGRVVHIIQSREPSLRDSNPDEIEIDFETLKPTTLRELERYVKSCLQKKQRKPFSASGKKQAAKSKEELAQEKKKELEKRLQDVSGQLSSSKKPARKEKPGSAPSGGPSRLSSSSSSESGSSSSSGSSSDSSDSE
T1 sequence (Q96SW2 whole entry, looked up): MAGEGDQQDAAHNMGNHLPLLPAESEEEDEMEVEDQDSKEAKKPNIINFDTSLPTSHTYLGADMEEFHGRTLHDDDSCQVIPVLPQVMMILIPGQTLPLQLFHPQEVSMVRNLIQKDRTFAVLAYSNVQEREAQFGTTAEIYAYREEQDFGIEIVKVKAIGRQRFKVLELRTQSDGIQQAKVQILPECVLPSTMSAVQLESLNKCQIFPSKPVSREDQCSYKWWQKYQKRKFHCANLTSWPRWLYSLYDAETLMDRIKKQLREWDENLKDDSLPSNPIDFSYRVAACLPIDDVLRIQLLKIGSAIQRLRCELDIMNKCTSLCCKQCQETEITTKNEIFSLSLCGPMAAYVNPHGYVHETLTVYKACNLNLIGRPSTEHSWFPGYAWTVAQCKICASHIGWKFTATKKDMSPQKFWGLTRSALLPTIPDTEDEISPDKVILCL
Chain of Protein cereblon/Bromodomain-containing protein 2/Cullin-4A (Homo sapiens) (P25440 whole entry, looked up): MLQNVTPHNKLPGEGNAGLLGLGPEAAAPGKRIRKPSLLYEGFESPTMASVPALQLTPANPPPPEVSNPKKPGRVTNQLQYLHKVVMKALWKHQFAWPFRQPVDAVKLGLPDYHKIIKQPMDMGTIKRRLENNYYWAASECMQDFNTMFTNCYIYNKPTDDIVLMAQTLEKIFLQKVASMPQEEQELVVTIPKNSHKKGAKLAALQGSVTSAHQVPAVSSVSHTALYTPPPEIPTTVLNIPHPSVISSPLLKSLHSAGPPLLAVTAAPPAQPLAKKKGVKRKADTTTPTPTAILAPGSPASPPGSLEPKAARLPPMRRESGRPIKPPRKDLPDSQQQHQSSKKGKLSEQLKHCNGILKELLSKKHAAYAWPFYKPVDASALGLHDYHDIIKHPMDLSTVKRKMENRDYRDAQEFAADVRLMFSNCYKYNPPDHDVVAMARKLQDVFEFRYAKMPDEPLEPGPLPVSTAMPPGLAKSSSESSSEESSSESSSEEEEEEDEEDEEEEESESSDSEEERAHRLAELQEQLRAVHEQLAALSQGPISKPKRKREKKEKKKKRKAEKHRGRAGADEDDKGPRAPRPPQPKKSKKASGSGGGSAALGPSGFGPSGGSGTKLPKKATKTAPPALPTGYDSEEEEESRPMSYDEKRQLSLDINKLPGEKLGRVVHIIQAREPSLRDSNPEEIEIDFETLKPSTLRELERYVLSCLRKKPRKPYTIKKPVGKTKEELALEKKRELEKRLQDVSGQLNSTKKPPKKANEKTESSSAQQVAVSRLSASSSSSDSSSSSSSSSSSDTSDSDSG
Chain of Protein cereblon/Bromodomain-containing protein 2/Cullin-4A (Homo sapiens) (Q13619 whole entry, looked up): as the sequence (Q13619 whole entry, looked up) above
Chain of Protein cereblon/Bromodomain-containing protein 2/Cullin-4A (Homo sapiens) (Q96SW2 whole entry, looked up): as the sequence (Q96SW2 whole entry, looked up) above

- Drug metabolism [1]: Metabolite_Detected
- Activity [2]: inactive
- Activity [3]: Active
- Activity [4]: Dose-dependent effect
- Drug metabolism [6]: Metabolite_Detected
- Activity [7]: inactive
- Activity [9]: Dose-dependent effect
- Activity [11]: Active
Compound: CCn1nc(C2CC2)cc1Nc1nc(C(=O)NCCCCCc2cccc3c2CN(C2CCC(=O)NC2=O)C3=O)nc2[nH]c3cc(-c4c(C)noc4C)c(OC)cc3c12 (stereo unspecified)
- Activity (Mus musculus [5]): Active
- Activity (Mus musculus [8]): Active
- Activity (Mus musculus [10]): Active
